Laboratory results published in ChEMBL document CHEMBL4513216, “Probing the Open Global Health Chemical Diversity Library for Multistage-Active Starting Points for Next-Generation Antimalarials” (ACS Infect Dis, 2020).

Experiment: Toxicity liver stage against HepG2, at 10uM
Type: cell-based
Design: test concentration 10 uM, cell line HepG2-A16-CD81EGFP
Conditions: human, HepG2-A16-CD81EGFP cells; read-out: INHIBITION
Outline: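 Uninfected HepG2-A16-CD81EGFP cells, 3 × 10^3 per well, 1536-well, plated on prespotted compound at 10 μM final, parasite-free screening media added to match infected plates; puromycin 10 μM positive, DMSO 0.5% negative; run in parallel with 48 h PbLuc assay at 37 °C, 5% CO2; viability by CellTiter-Glo luminescence, normalized to controls.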

Row | Structure (SMILES) | cytotoxicity at 10 µM [%]
1 | Cc1ccc2[nH]c(CO[C@H]3CN(C(=O)C4CC4)C[C@H]3F)nc2c1 | -11.6
2 | FC(F)(F)Oc1cccc(CNC[C@H]2Cn3ccnc3CO2)c1 | 2.21
3 | O=C1Nc2ccccc2/C1=C1\CCCN1 | 5.02
4 | CC(C)Cc1nc(OCC(=O)O)c(C#N)c2c1CCCC2 | -6.14
5 | CC(C)NC(=O)NCCn1cnc(C2CCCC2)cc1=O | -0.373
6 | Cn1nc(CN2CCCC2)c2c1CN(C(=O)c1cnccn1)CC2 | -147
7 | O=C1CC(C2CCCCC2)c2c(n(C3CCCC3)[nH]c2=O)N1 (stereo not given) | -5.01
8 | CCCC(=O)Nc1sc(C(=O)OCC)c(C)c1C#N | 8.29
9 | O=C(C1CCOCC1)N1CCO[C@H]2[C@@H](OCc3ccncc3)CC[C@@H]21 | 5.54
10 | O=C(NC1CC1)c1ccn(COc2c(Cl)cccc2Cl)n1 | 7.36
11 | COc1cccc(F)c1CN1CCC(c2nc(C)cc(C)n2)C1 (stereo not given) | 6.83
12 | COc1ccc(OC)c([C@@H]2N[C@H](c3nccs3)Cc3ccsc32)c1 | 12.6
13 | CN1C[C@@H](C(=O)N2CCCOCC2)[C@@]2(CCc3ccccc3C(=O)N2)C1 | 8.64
14 | CC(C)(C)CC(=O)NCC1CCCS1 (stereo not given) | 11.2
15 | Cn1cc(C2CCCN2C(=O)COC2CCCCC2)cn1 (stereo not given) | -8.79
16 | CC(C#N)CSc1ccccc1NCC(=O)NC(C1CC1)C1CC1 (stereo not given) | 14.5
17 | COC(=O)CCNC(=O)c1cccc(C(=O)N(C)c2ccccc2)c1 | -2.69
18 | CC(C)c1nnc2n1CC(CNCc1nc3ccccc3s1)CC2 (stereo not given) | 13
19 | CC(C)C(NC(=O)NCC1CC1)c1nnc2n1CCC2 (stereo not given) | -7.44
20 | COc1ccc(NC(=O)C(C)(C)C)cc1OCc1cccnc1 | -41.1
21 | O=C(CC1CCCO1)NCCCC(=O)Nc1ccc(Cl)cc1 (stereo not given) | 2.91
22 | Cc1ccccc1C(=O)NCc1ccc(N2CCNC(=O)C2)c(F)c1 | -13.8
23 | O=C1CC2(CCCCC2)CC(=O)N1CC(O)COCc1ccc(Cl)cc1 (stereo not given) | -1.04

Row | Structure (SMILES) | cytotoxicity at 10 µM [%]
24 | CCOc1cc(CN(C)CCOC)ccc1OC(F)F | -13.7
25 | Cn1cc(CN2CCc3onc(C(=O)Nc4cccnc4)c3C2)cn1 | 4.22
26 | NC(=O)c1ccnc(N2CCCC(CO)(Cc3ccc(F)cc3)C2)c1 (stereo not given) | 14.1
27 | CCc1nccn1CCCn1ccnc1-c1[nH]cnc1C | 10
28 | CCOc1ccc2[nH]c(=O)c(CN3CCC(n4cnnc4)CC3)cc2c1 | -0.966
29 | Cc1nc(CNC2CC(=O)N(CCc3cccc(Cl)c3)C2)c[nH]1 (stereo not given) | -133
30 | Cc1cc(C(=O)N2CCC3(CC2)CN(CCN(C)C)C(=O)O3)nc(C)n1 | 2.92
31 | COCCn1ccnc1C1CCCN(c2cc(OC)nc(N)n2)C1 (stereo not given) | 11.2
32 | Fc1ccccc1C(CNc1ccncn1)N1CCCC1 (stereo not given) | 2.84
33 | COc1cccc([C@@H]2CCN(Cc3cn(C)c4ccccc34)C[C@H]2O)c1 | 14.7
34 | CCc1nc(N)nc(NCc2cnn3cccnc23)c1C | 52.5
35 | Cc1csc2c(N3CCC(NCCCc4ccncc4)CC3)ncnc12 | -1.54
36 | Clc1ccccc1C1(c2ccnc(CC3CC3)n2)CCNCC1 | -10.3
37 | CN(C)Cc1ccc(C2CCCCN2C(=O)c2cccc(CO)n2)cc1 (stereo not given) | -16.9
38 | O=C(O)C1(Cc2ccccc2Cl)CCN(c2ncccc2F)CC1 | -12.3
39 | CC(C)(C)c1cc(CN2CC[C@@H](NC(=O)c3cccnc3)[C@H](O)C2)n[nH]1 | -13.2
40 | O=C(NCCOc1ccc(Cl)cc1)N1CCS(=O)(=O)CC1 | 0.89
41 | CCc1cc2cc(OC)c(OC)cc2nc1SCCN1CCCCC1 | -4.82
42 | COc1ccccc1CN(CCCn1ccnc1)CC1CCOC1 (stereo not given) | 11
43 | O=C(Nc1cnccn1)[C@@H]1CC[C@@H]2[C@@H](CCN2Cc2nccs2)O1 | -136
44 | CS(=O)(=O)NC[C@H]1OC[C@@H]2CCN(CCc3ccccc3)C[C@@H]21 | -4.67
45 | CN(C)C(=O)NCc1cc2n(n1)CCN(CC1[C@H]3CNC[C@@H]13)C2 (stereo not given in full) | -27.7
